In data set [1] the test system is Bacillus subtilis. Put plainly: Antibacterial activity against Bacillus subtilis ATCC9372 assessed as bacterial growth inhibition incubated for 18 hrs by CLSI based broth microdilution method. The class given is functional. The method in brief:
(§1)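 CLSI broth microdilution. Log-phase bacteria in Mueller Hinton broth added to 2-fold serial dilutions spanning 128 to 0.25 or 2 to 0.004 µg/mL. Incubated aerobically for 18 h at 37 °C, then OD600 read. MIC is the lowest concentration giving ≥90% growth inhibition; three independent assays.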
Background: In broth dilution the organism is exposed to a series of concentrations in liquid medium.

Data set [2] relates to Staphylococcus aureus. Put plainly: Antibacterial activity against Staphylococcus aureus ATCC29213 assessed as bacterial growth inhibition incubated for 18 hrs by CLSI based broth microdilution method. The class given is functional. In short, it runs like this: as §1
Data set [3] concerns Staphylococcus aureus. Briefly: Antibacterial activity against Staphylococcus aureus ATCC25923 assessed as bacterial growth inhibition incubated for 18 hrs by CLSI based broth microdilution method. Type of data set: functional. In short, it runs like this:
as §1

Data set [4] relates to Bacillus subtilis. Briefly: Antibacterial activity against Bacillus subtilis MG27 assessed as bacterial growth inhibition incubated for 18 hrs by CLSI based broth microdilution method. Type of data set: functional. The method in brief: as §1
For data set [5], the system named is Bacillus subtilis. Briefly: Bactericidal activity against Bacillus subtilis ATCC9372 incubated for 24 hrs by broth microdilution method. Type of data set: functional. In short, it runs like this:
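MBC from the broth microdilution plates (MHB, 2-fold dilutions). After 24 h, 5 µL aliquots from clear wells were plated on LB agar and incubated aerobically 24 h at 37 °C, then colonies counted. MBC = lowest concentration with no colonies.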

Data set [6] has as its system Staphylococcus aureus. Put plainly: Induction of resistance in Staphylococcus aureus ATCC29213 assessed as fold increase in MIC at 0.5 times MIC after 18 passages incubated for 24 hrs by resistance development assay. Type of data set: functional. The method in brief:
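Serial passage of S. aureus ATCC29213. Initial MIC was found by broth microdilution. Bacteria from the 0.5 × MIC tubes (duplicate) were diluted to about 5 × 10^5 CFU/mL and re-exposed to compound for 24 h at 35 °C, then fold increase in MIC was determined. Repeated for 18 passages, with norfloxacin as comparator.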

Data set [7] has as its target T1, Cell division protein FtsZ (Staphylococcus aureus) (UniProt P0A031).
T1 sequence (whole entry): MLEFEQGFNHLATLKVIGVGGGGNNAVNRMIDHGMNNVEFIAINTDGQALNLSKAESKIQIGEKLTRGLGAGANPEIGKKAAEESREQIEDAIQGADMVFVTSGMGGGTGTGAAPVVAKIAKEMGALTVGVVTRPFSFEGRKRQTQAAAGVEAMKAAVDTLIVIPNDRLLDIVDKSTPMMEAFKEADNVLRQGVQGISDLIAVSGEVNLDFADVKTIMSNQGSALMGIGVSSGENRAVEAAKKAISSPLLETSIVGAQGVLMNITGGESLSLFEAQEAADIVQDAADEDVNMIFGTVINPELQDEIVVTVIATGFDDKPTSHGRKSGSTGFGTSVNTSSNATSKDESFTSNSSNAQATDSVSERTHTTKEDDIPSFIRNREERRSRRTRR
Briefly: Inhibition of recombinant Staphylococcus aureus FtsZ assessed as FtsZ polymerization at 10 ug/ml preincubated for 10 mins followed by GTP addition measured after 20 mins by TEM analysis. Conditions: dose 10.0 µg/ml, time 30.0 min. In short, it runs like this:
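Recombinant S. aureus FtsZ (12 µM) preincubated 10 min at room temperature with compound in DMSO, in 50 mM Hepes-KOH pH 6.8. KCl 50 mM, MgCl2 5 mM and GTP 1 mM then added, 20 min at 37 °C. Samples placed on glow-discharged carbon grids, stained with 1% phosphotungstic acid, imaged by TEM.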

Data set [8] addresses T1, Cell division protein FtsZ (Staphylococcus aureus). Put plainly: Inhibition of recombinant Staphylococcus aureus FtsZ assessed as FtsZ polymerization at 10 ug/ml in presence of GTP by absorbance based turbidity assay. Conditions: dose 10.0 µg/ml. The method in brief:
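Recombinant S. aureus FtsZ (12 µM) with 1 mM GTP and compound in 50 mM Hepes, 50 mM KCl, 5 mM MgCl2. Polymerization followed continuously at 25 °C as light scattering (A340).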

Data set [9] shares this target. Put plainly: Inhibition of recombinant Staphylococcus aureus FtsZ-mediated GTPase activity preincubated for 10 mins followed by GTP addition measured after 30 mins by absorbance based assay. Conditions: dose <= 35.0 µg/ml, time 40.0 min. The method in brief: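 S. aureus FtsZ (6 µM) preincubated 10 min at room temperature with a range of compound concentrations in 50 mM Hepes-KOH. KCl 300 mM, MgCl2 5 mM and GTP 1 mM then added, 30 min at 37 °C. Reaction quenched with Cytophos reagent for 10 min; released phosphate read at 620 nm.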

Data set [10] is described as follows: Metabolic stability in rat liver microsomes assessed as compound remaining preincubated for 5 mins followed by NADPH addition measured immediately by LC/MS analysis. The class given is ADME, Microsome. The conditions noted are these: read-out: Stability. (Liver microsomes are a subcellular fraction often used to study metabolism.)
A short description of data set [11]: Metabolic stability in human liver microsomes assessed as compound remaining preincubated for 5 mins followed by NADPH addition measured after 15 mins by LC/MS analysis. The class given is ADME, Microsome. The conditions noted are these: time 20 min, read-out: Stability. The method in brief:
(§2)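 Liver microsomes (final protein 0.75 mg/mL) with compound in 100 mM phosphate buffer pH 7.4, preincubated 5 min at 37 °C. Reaction started with NADPH regeneration system, stopped at 5, 15, 30 and 45 min with acetonitrile containing internal standard. Percent remaining measured by LC/MS, with ketanserin as reference; variation given as RSD of area ratio.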

Data set [12] is described as follows: Metabolic stability in human liver microsomes assessed as compound remaining preincubated for 5 mins followed by NADPH addition measured after 45 mins by LC/MS analysis. Type of data set: ADME, Microsome. The conditions noted are these: time 50 min, read-out: Stability. The method in brief: as §2
The nature of data set [13]: Metabolic stability in human liver microsomes assessed as half life preincubated for 5 mins followed by NADPH addition measured upto 45 mins by LC/MS analysis. Conditions: time < 50 min. Type of data set: ADME, Microsome. In short, it runs like this: (§3)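 Liver microsomes at 0.75 mg/mL final protein, with test article and NADPH regeneration system (6 mM) in 100 mM phosphate buffer, pH 7.4. Preincubated 5 min at 37 °C, then started with NADPH. Quenched with acetonitrile containing internal standard at 5, 15, 30 and 45 min, centrifuged, and percent remaining measured by LC/MS. Ketanserin served as reference.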

Data set [14] in a line: Metabolic stability in human liver microsomes assessed as intrinsic clearance preincubated for 5 mins followed by NADPH addition measured upto 45 mins by LC/MS analysis. The class given is ADME, Microsome. The conditions noted are these: time < 50 min, read-out: CLH. In short, it runs like this:
as §3

The nature of data set [15]: AUC (0 to t) in ICR mouse at 1 mg/kg, iv measured for 0.08 to 24 hrs by LC-MS/MS analysis. The class given is ADME, organism-based. On the set-up: time 0.08-24 hrs, dose 1 mg/kg, route iv. Conditions: in vivo. In short, it runs like this: (§4)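 Male ICR mice, single intravenous dose formulated in 5% DMSO, 4% ethanol, 5% Cremophor EL, 86% water. Blood sampled at 5, 15, 30 min, 1, 2, 4, 8 and 24 h; plasma stored at -20 °C. Compound quantified by LC-MS/MS, with parameters from non-compartmental analysis.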

Data set [16] is described as follows: AUC (0 to infinity) in ICR mouse at 1 mg/kg, iv measured for 0.08 to 24 hrs by LC-MS/MS analysis. Conditions: in vivo. Type of data set: ADME, organism-based. On the set-up: dose 1 mg/kg, time upper 24 hrs, time lower 0.08 hrs, route iv. In short, it runs like this:
as §4

The nature of data set [17]: AUC (0 to infinity) in ICR mouse at 5 mg/kg, po measured for 0.25 to 24 hrs by LC-MS/MS analysis. The class given is ADME, organism-based. On the set-up: time upper 24 hrs, time lower 0.25 hrs, dose 5 mg/kg, route po. Conditions: in vivo. In short, it runs like this: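 Male ICR mice dosed orally with a solution of 5% DMSO, 4% ethanol, 5% Cremophor EL and 86% water. Blood collected at 15, 30 min, 1, 2, 4, 6, 8 and 24 h; plasma stored at -20 °C. Plasma levels measured by LC-MS/MS; parameters by non-compartmental analysis, with bioavailability relative to the 1 mg/kg iv dose.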

Values after ≈ are worked out from the molar mass of the structure shown. Active and inactive are the calls of the source.

By MIC is commonly meant the lowest concentration that inhibits growth of the organism. In general, MBC refers to the lowest tested concentration that kills the bacteria rather than only halting them. Usually half-life stands for the time needed for the level to fall by half in the phase considered. As usually defined, the AUC(0-t) is exposure summed from dosing to a finite time, without extrapolation to infinity. The low end stands for low exposure, the high end for high exposure. Usually AUC(0-inf) stands for total exposure, with the tail of the curve extrapolated.

`Cc1cc(Cl)ccc1-c1cccc(COc2ccc(F)c(C(N)=O)c2F)c1`: the MIC was determined as 0.016 µg/mL (≈ 0.0413 µM) in data set [1], 0.25 µg/mL (≈ 0.645 µM) in [2], 0.125 µg/mL (≈ 0.322 µM) in data set [3] and 0.031 µg/mL (≈ 0.0799 µM) in data set [4]. In [5], this molecule yielded an MBC of 0.063 µg/mL (≈ 0.162 µM). Also, in [6], the “fold change (FC)” value is on record as 4. Also, the inhibition result in [7], in data set [8] and in data set [9] was “Active” throughout. For the same molecule, the remaining at 0 min in data set [10] is 100%. The remaining at 0.25 h in data set [11] came to 86.2%. Also, the remaining at 0.75 h in data set [12] worked out at 75%. Besides, in [13], the half-life is 112 min. Also, in data set [14], the CLint scaled was found to be 15.5 mL/min/kg. In data set [15], this molecule returned an AUC(0-t) of 178 ng·h/mL. The AUC(0-inf) in [16] stood at 179 ng·h/mL; in data set [17] it was 559 ng·h/mL.

Values taken from ChEMBL document CHEMBL5338714, “Design, synthesis and biological evaluation of biphenyl-benzamides as potent FtsZ inhibitors” (Eur J Med Chem, 2022).
